Measured values of several laboratories.
Compare with care: the assays were run in different laboratories.

Structure (SMILES) | tested on | test | system | conditions | endpoint | value
COC1=CC(=O)c2ccccc2C1=O | Lodderomyces parapsilosis | microbial growth, broth dilution | ATCC22019 | 24 h | MIC | 6.25 µg/mL
Cc1c(Cc2ccccc2)c(=O)oc2c(C)c(OCC(=O)NN=Cc3ccccc3)ccc12 | MDA-MB-231 | cell growth or viability, MTT | – | 1000 µg/mL | viability | 3.55%
C[C@@H]1CC[C@@H]([C@@](O)(CNCc2ccccc2)COCc2ccccc2)[C@H](OCc2ccccc2)C1 | MDA-MB-231 | cell growth or viability, MTT | – | 10 µM, 72 h | inhibition | 95.5%
C=CCOc1ccc2c(C)c(CC)c(=O)oc2c1C | MDA-MB-231 | cell growth or viability, MTT | – | 1000 µg/mL | viability | 3.1%
C[C@H](NC(=O)CO/N=c1\cc2n(-c3ccc(Cl)cc3)c3ccccc3nc-2cc1Nc1ccc(Cl)cc1)C(=O)OC(C)(C)C | Neisseria gonorrhoeae | microbial growth | ATCC49226 | – | MIC | 3.75 µM
C=CCNC(=S)NNC(=O)COc1ccc2c(C)c(CC)c(=O)oc2c1C | MDA-MB-231 | cell growth or viability, MTT | – | 1000 µg/mL | viability | 2.7%
O=C(O)CO/N=c1\cc2n(-c3ccc(Cl)cc3)c3ccccc3nc-2cc1Nc1ccc(Cl)cc1 | Neisseria gonorrhoeae | microbial growth | ATCC49226 | – | MIC | 1.88 µM
C[C@@H]1[C@H](O)[C@@H](C)/C=C/C=C/C=C/C=C/C=C/C=C/C=C/[C@H](O[C@@H]2O[C@H](C)[C@@H](O)[C@H](N)[C@@H]2O)C[C@@H]2O[C@](O)(C[C@@H](O)C[C@@H](O)[C@H](O)CC[C@@H](O)C[C@@H](O)CC(=O)O[C@H]1C)C[C@H](O)[C@H]2C(=O)O | Lodderomyces parapsilosis | microbial growth, broth dilution | ATCC22019 | 24 h | MIC | 2 µg/mL
CC(C)/N=c1\cc2n(-c3ccc(Cl)cc3)c3ccccc3nc-2cc1Nc1ccc(Cl)cc1 | Neisseria gonorrhoeae | microbial growth | ATCC49226 | – | MIC | 0.94 µM
C[C@@H]1CC[C@@H]([C@](O)(CNCc2ccccc2)COCc2ccc(F)cc2)[C@H](OCc2ccc(F)cc2)C1 | MDA-MB-231 | cell growth or viability, MTT | – | 10 µM, 72 h | inhibition | 93.8%
O=C(O)CNC(=O)CO/N=c1\cc2n(-c3ccc(Cl)cc3)c3ccccc3nc-2cc1Nc1ccc(Cl)cc1 | Neisseria gonorrhoeae | microbial growth | ATCC49226 | – | MIC | 1.88 µM
Cc1c(C(=O)O)ccc2c3n(nc12)[C@@H]1[C@H](C3)N(CC2CC2)[C@@]2(C(=O)Nc3cc(Cl)ccc32)[C@H]1c1cccc(Cl)c1F | hTERT-RPE1 | cell growth or viability, ATP luminescence | – | 72 h | GI50 | 21 nM
